# Beta2AR agonist = beta2AR agonists driving receptor internalization, primary screen, cell-based, FAP fluorogen, flow cytometry; Beta-2 adrenergic receptor (Homo sapiens), P07550; Am2.2-beta2AR cells; response, % (test concentration not listed); actives 0.43% (n = 340,000); AID 504454, 2011;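 active = response above a set limit, near 3 SD of response in nonfluorescent compounds, cut at about 42% in these data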
# Target sequence (P07550 whole entry, looked up): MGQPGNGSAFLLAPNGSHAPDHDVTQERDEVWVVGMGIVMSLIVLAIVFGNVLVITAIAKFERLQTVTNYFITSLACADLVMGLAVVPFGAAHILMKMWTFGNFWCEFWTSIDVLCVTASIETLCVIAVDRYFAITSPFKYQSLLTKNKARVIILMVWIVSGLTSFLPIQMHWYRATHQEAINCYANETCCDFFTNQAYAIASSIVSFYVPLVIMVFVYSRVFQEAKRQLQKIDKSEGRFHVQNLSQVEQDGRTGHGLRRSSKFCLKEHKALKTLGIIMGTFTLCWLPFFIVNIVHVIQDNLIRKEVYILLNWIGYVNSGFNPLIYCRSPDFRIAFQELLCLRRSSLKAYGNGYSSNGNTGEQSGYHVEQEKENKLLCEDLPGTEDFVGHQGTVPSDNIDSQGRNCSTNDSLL
# UHRF1 binding = UHRF1 methylated DNA binding inhibitors, primary screen, counter-screen for MBD2 inhibitor project, biochemical, TR-FRET, human UHRF1, single concentration; inhibition, % at 4.4 µM; actives 0.75% (n = 370,000); UHRF1 binding to methylated oligo; E3 ubiquitin-protein ligase UHRF1 (Homo sapiens), Q96T88; AID 687016, 2013; in the data active = inhibition above about 21%;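 also: UHRF1 SRA domain binding a hemimethylated CpG hairpin DNA probe; 0% = median of test compound wells and 100% = reference inhibitor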
# MBD2 DNA inh = inhibitors of MBD2 binding to methylated DNA, primary screen, biochemical, TR-FRET, DNA-binding domain, human. actives 0.31% (n = 370,000). inhibition, % at 4.4 µM. MBD2 binding to methylated oligonucleotide. AID 686964, 2013; in the data active = inhibition above about 13%
# Rin1 Abl inh = inhibitors of Rin1-Abl protein binding, primary screen, biochemical, TR-FRET; inhibition, % at 7.35 µM; Tyrosine-protein kinase ABL1 (Homo sapiens) + Ras and Rab interactor 1 (Homo sapiens), …; AID 588664, 2011; actives 0.4% (n = 360,000); in the data active = inhibition above about 5%, passing the limit was not always enough
# Arr AP2 block = inhibitors of beta-arrestin/AP2 binding, primary screen, biochemical, GPCR trafficking, flow cytometry; FITC-arrestin peptide / GST-AP2 beads; AP2 beta2 appendage carries R879A mutation; inhibition, % at 10 µM; actives 0.31% (n = 340,000);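 active = inhibition above a set limit, near 3 SD of compounds lacking own fluorescence, cut at about 54% in these data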;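 also: plate controls were DMSO wells for no effect and 5 µM unlabelled arrestin peptide for full effect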
#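 System: GST-AP2 R879A bound to glutathione beads, E. coli-expressed. Also added: 50 nM FITC-arrestin peptide. Schedule: compound with beads 12 min RT, then probe 1 h RT. Signal: bead flow cytometry, FITC channel. Read-out basis: percent response.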
# ABHD5-PLIN5 inh = ABHD5-PLIN5 interaction inhibitors, primary screen, cell lysate, split luciferase complementation, luminescence; inhibition, % at 4 µM; Split G. princeps luciferase complementation, 4 h; actives 0.78% (n = 360,000); Perilipin-5 (Homo sapiens) + 1-acylglycerol-3-phosphate O-acyltransferase ABHD5 (Homo …;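 active = inhibition above the mean inhibition across every tested compound plus 3 SD, cut at about 22% in these data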;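 also: 0% = DMSO only wells and the 100% control is not disclosed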
# Rin1-Abl confirm = Rin1-Abl binding inhibitor retest, confirmation, biochemical, TR-FRET | actives 49% (n = 1,300) | shares compounds with Rin1 Abl inh | AID 602124, 2011 | purified proteins | inhibition, % at 7.35 µM; in the data active = inhibition above about 6.5%
# GFP quench-1 = GFP fluorescence inhibitors and quenchers, artefact control for Rin1-Abl interaction inhibitor project, biochemical | shares compounds with Rin1 Abl inh | inhibitors/quenchers counterscreen | inhibition, % at 6.75 µM | actives 8.5% (n = 1,300); in the data active = inhibition above about 6.5%;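 also: ABL1-eGFP fusion protein alone without its partner RIN1-SBP; 0% = protein with vehicle and 100% = wells lacking protein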
# GFP quench dose = GFP fluorescence inhibitors and quenchers, dose response, artefact control for Rin1-Abl interaction inhibitor project, biochemical; shares compounds with Rin1 Abl inh; GFP fluorescence interference/quenching counterscreen; IC50, µM; 230 tested, under 10 active; AID 602182, 2012;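 also: ABL1-eGFP fusion protein alone without its RIN1 binding partner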
# GFP quench-2 = GFP fluorescence inhibitors and quenchers, late-stage follow-up, artefact control for Rin1-Abl interaction inhibitor project, biochemical, dose response | IC50, µM | GFP fluorescence quenching counterscreen | 25 tested, under 10 active | shares compounds with Rin1 Abl inh | AID 602397, 2012
# * marks the source's active call; other numbers are inactive results; nt = not tested or not shown. This is a sample that favours compounds with a hit; in the whole collection about 2.5% have one here. Unless noted, no rule for the calls is given here.
SMILES,Beta2AR agonist,UHRF1 binding,MBD2 DNA inh,Rin1 Abl inh,Arr AP2 block,ABHD5-PLIN5 inh,Rin1-Abl confirm,GFP quench-1,others
CCCCSc1cc(=O)[nH]c(N)n1,-3,-1,0,29*,13,14,21*,-2,GFP quench dose=>68
CCSCCOC(=O)C1=C(C)NC2=C(C(=O)CCC2)C1c1coc2ccccc2c1=O (stereo not drawn),2,1,1,20*,-14,-2,30*,0,GFP quench dose=>68
CC1=NN(c2ccc(C(=O)O)c(N)c2)C(=O)C1,1,28*,1,12*,13,-25,7.1*,0,
O=[N+]([O-])c1cc(Cl)cc(/C=N/n2cnnc2)c1O,12,-8,-10,-3,-4,19,nt,nt,
COC(=O)C1CCN(C(=O)CN2CCC(C(=O)c3ccc(C)cc3)CC2)CC1,nt,2,3,nt,nt,nt,nt,nt,
COc1ccc(CCNc2nc(-c3cccnc3)nc3ccccc23)cc1OC,21,1,-3,0,-1,0,nt,nt,
CC(=O)Nc1ccc(NC(=O)CSc2nnc(-c3ccccc3)n2Cc2ccc3c(c2)OCO3)cc1,-5,5,-1,7.8*,6,8,4,0,
O=C1N(c2ccc(Cl)cc2)C(c2ccccc2)N2CCCN12 (stereo not drawn),-5,0,0,8.3*,-22,7,12*,0,
O=C(COc1ncnc2c1cnn2-c1ccccc1)Nc1ccc(S(=O)(=O)N2CCCCC2)cc1,0,5,0,8.8*,9,-14,6,0,
NC(=S)NN=Cc1cc(-c2cccc(N)c2)ccn1,nt,-6,-3,11*,nt,-16,14*,5,
CSc1nc2sc3c(c2c(=O)[nH]1)CCC3,-2,-2,-3,5.8*,2,1,-3,-1,
Cc1ccc(CN2CCCCC(NC(=O)Nc3cccc([N+](=O)[O-])c3)C2=O)cc1 (stereo not drawn),nt,-2,-3,nt,nt,nt,nt,nt,
COc1ccc(NS(=O)(=O)c2cc(N)ccc2N2CCCC2)cc1,5,1,-3,4,6,-2,nt,nt,
COc1ccc(N=C2S/C(=C\c3ccc(OCC(=O)O)cc3)C(=O)N2CCc2c[nH]c3ccccc23)cc1,16,-1,-1,-1,-3,-2,nt,nt,
CCCSc1nnc(CSc2nc(C)cc(C)n2)n1C,1,0,0,20*,42,0,15*,3,
CCN(CC)CCCNC(=O)c1cc2c(-c3cccc(OC)c3)nn(C)c2s1,6,9,-1,1,-10,-1,nt,nt,
CC1=CC(C)(C)[N+](C)(C)c2ccc(C)cc21,3,5,3,10*,-6,0,-1,0,
COC(=O)C1CN(Cc2ccc(OC)cc2)CCS(=O)(=O)N1Cc1ccc(C)cc1 (stereo not drawn),nt,0,3,nt,nt,nt,nt,nt,
S=C(Nc1cccnc1)NC1CCCCCCC1,-4,1,2,-1,6,-2,nt,nt,
O=C1c2ccccc2C(=O)N1/N=C/c1ccc(O)c(O)c1,7,1,-1,11*,16,-3,-3,6,
Cc1ccccc1CS(=O)(=O)Cc1ccc(C(=O)Nc2cccc(C)c2C)o1,nt,-1,1,nt,nt,nt,nt,nt,
CC(=O)c1cccc(NC2c3ccccc3C(=O)N2Cc2ccco2)c1 (stereo not drawn),-6,2,0,-4,11,7,nt,nt,
COc1ccc(CN2C3=NC(c4ccccc4)CC(=O)N3/C(=C\c3ccccc3)C2c2ccccc2)c(OC)c1 (stereo not drawn),nt,0,1,nt,nt,nt,nt,nt,
Cc1ccc(Cl)cc1NC(=O)COC(=O)c1ccc(CN2CCCC2=O)cc1,3,0,-5,0,-5,3,nt,nt,
CN1CCN(C(c2ccccn2)c2cc(Cl)c3cccnc3c2O)CC1 (stereo not drawn),2,-5,-8,26*,10,10,22*,4,GFP quench dose=>68
SMILES,Beta2AR agonist,UHRF1 binding,MBD2 DNA inh,Rin1 Abl inh,Arr AP2 block,ABHD5-PLIN5 inh,Rin1-Abl confirm,GFP quench-1,others
COc1ccccc1CNC(=O)CSc1nnc2ccc(-c3cccnc3)nn12,-6,5,-6,13*,9,-8,17*,-1,GFP quench dose=>68
O=C(NC(NC(=S)Nc1ccccc1C(=O)O)C(Cl)(Cl)Cl)c1ccco1 (stereo not drawn),-6,2,2,7.0*,1,-1,0,1,
CCN(CC(=O)Nc1ccccc1OC)C(=O)c1ccc(N(C)S(=O)(=O)c2ccc(C)cc2)cc1,6,-1,2,-3,3,6,nt,nt,
Cc1cccc(C(=O)NC(NCc2ccco2)C(Cl)(Cl)Cl)c1 (stereo not drawn),1,-2,-4,1,11,-1,nt,nt,
O=c1cc(OCc2ccccc2)cc[nH]1,-3,-2,0,96*,30,5,99*,1,GFP quench dose=>67;GFP quench-2=>68
O=C(/C=C/c1cccc([N+](=O)[O-])c1)Nc1cccc(NC(=O)c2ccco2)c1,11,1,-1,-4,8,12,nt,nt,
Cc1ccc(-c2nnc(COc3cccc(-n4cnnn4)c3)o2)cc1,-12,7,3,3,9,4,nt,nt,
CSCCC(NC(=O)COc1ccccc1)C(=O)N(C)Cc1c(F)cccc1Cl (stereo not drawn),nt,9,6,1,nt,11,nt,nt,
CC(=O)c1cccc(NC(=O)CNC(=O)c2cc3ccccc3o2)c1,7,-1,0,17*,28,7,-10,0,
O=c1cc(NC2CCCCC2)[nH]c(=O)[nH]1,0,-1,13,1,-1,-8,nt,nt,
N#CCC[C@@H]1CC[C@]2(CCCN(C(=O)C3CCCCC3)C2)O1,nt,-1,5,nt,nt,nt,nt,nt,
CC(=O)c1cc(-c2ccc3c(c2)OCO3)c(=O)n2c1CCC2,nt,-1,2,nt,nt,nt,nt,nt,
Cc1nn(CC(=O)Nc2ccc3c(c2)nc2n3CCOC2)c(=O)c2ccccc12,2,0,0,10*,-1,3,-1,1,

# Compound activity from PubChem.
